According to paper PMC7693064 (American Journal of Hematology, 2020):

What was measured:
alternative pathway = assay: AH50 assay, hemolytic activity of the alternative pathway, PHAROAH; assay type: in vivo, human
subjects with PNH [1] = assay: Hemolytic markers; assay type: in vivo, human
C3 = C3 (Homo sapiens, UniProt P01024); assay: Serum C3 levels, PHAROAH; assay type: in vivo
Method in brief: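 Values were judged against the reference range in use at each time point. For one subject, pegcetacoplan dosing was suspended between days 29 and 56 and resumed at 180 mg/d on day 57. Individual data were plotted over time.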

[2] = Pegcetacoplan serum concentrations; assay type: in vivo, human; conditions: single-dose phase, SC 25 or 50 mg (cohorts 1 and 2)
subjects with PNH [3] = assay: Packed RBC transfusions, PHAROAH; assay type: in vivo, human
Method in brief: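 Packed RBC transfusions given to each cohort 4 subject were recorded throughout the study. […] Pegcetacoplan was given at 270 mg/d SC, and dosing could be increased with Sponsor approval.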

PNH RBCs = assay type: in vivo, human
Method in brief: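 Whole-blood flow cytometry. RBCs were gated with FITC anti-human glycophorin A, and CD59 was detected with PE anti-CD59 to classify type II (partial) and type III (complete) deficient cells. C3 deposition was detected with biotinylated anti-human C3d plus streptavidin-APC. Matched mouse IgG isotype controls were included.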

classical pathway = assay: CH50 assay, hemolytic activity of the classical pathway, PHAROAH; assay type: in vivo, human; conditions: six subjects, first year of treatment, with eculizumab
Method in brief: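 Results were reported in complement activity enzyme units or U/mL, as the laboratory changed units during the study. Each value was judged against the reference range in use at that time point. Individual subject data were plotted over time.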

[4] = subject 12, day 421, after initial attempt to discontinue eculizumab with no increase in pegcetacoplan dosing

Chain of C3 (P01024 23-1663): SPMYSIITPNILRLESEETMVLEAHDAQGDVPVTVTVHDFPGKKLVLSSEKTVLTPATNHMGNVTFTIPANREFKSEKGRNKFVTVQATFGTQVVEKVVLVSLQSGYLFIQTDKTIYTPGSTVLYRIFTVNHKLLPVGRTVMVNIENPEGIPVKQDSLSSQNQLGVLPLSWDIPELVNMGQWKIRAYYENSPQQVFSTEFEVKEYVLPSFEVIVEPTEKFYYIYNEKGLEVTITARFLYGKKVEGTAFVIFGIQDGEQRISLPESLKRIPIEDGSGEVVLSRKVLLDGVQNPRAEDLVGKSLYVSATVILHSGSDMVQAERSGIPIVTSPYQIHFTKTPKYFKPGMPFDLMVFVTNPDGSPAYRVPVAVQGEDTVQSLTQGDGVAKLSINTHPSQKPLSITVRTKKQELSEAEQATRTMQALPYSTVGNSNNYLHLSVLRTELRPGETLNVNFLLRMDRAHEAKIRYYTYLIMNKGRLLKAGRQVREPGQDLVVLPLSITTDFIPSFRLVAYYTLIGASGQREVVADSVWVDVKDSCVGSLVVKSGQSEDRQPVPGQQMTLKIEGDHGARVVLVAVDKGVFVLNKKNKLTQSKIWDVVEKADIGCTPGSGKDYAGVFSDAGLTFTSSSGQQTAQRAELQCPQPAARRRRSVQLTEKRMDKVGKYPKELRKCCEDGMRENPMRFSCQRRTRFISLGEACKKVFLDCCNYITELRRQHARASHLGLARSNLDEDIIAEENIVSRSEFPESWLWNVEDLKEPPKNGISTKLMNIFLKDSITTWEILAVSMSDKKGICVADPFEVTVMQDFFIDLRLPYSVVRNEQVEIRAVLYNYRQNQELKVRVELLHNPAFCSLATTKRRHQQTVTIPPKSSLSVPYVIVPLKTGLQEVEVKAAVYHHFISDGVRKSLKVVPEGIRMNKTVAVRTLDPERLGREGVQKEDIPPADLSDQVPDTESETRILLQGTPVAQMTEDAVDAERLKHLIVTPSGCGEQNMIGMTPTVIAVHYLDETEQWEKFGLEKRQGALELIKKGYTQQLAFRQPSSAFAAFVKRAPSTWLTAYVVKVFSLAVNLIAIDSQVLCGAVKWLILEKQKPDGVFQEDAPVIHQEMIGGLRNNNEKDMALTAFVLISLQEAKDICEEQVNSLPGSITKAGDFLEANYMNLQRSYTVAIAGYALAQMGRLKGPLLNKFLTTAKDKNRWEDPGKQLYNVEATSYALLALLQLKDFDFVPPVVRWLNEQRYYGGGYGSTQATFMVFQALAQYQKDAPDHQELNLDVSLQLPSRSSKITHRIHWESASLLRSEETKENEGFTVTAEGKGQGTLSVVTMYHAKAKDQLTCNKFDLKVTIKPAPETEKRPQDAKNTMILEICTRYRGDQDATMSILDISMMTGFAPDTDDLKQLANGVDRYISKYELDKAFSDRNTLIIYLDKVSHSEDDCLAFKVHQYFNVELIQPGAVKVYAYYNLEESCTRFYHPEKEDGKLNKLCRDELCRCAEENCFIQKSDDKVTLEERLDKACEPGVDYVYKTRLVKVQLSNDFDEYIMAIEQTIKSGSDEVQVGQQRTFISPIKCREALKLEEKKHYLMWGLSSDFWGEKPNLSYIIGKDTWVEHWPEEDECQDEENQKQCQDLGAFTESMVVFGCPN

Serum C3 levels, change (C3; all subjects in cohort 4): increase | Serum C3 level (C3; subject 11, day 29): 415 mg/dL | Serum C3 level (C3; subject 11, day 57, after suspension of pegcetacoplan dosing): 107 mg/dL
Substance: pegcetacoplan
AH50 levels (alternative pathway; after eculizumab discontinuation): increased following eculizumab discontinuation | Subjects with AH50 levels within the 77-159 U/mL reference range (alternative pathway; last evaluation time point, four subjects who completed the study): two of the four | Subjects with hemoglobin levels within reference range 11.1-15.9 g/dL (subjects with PNH [1]; after 2 years of treatment, four remaining subjects): three of the four | Reticulocyte count, change during the study (subjects with PNH [1]; cohort 4): reductions were observed in all subjects | Total bilirubin levels, change during the study (subjects with PNH [1]; cohort 4): Decreases in total bilirubin levels were observed in all subjects | Hemoglobin levels (subjects with PNH [1]; cohort 4, all six subjects): increased in all subjects by day 29 | LDH levels during treatment (subjects with PNH [1]; cohort 4, with some fluctuations): remained stable | LDH level (subjects with PNH [1]; [4]): 1571 U/L | Total bilirubin level (subjects with PNH [1]; [4]): 2.3 mg/dL | Time of peak serum concentration [2]: a week after dosing | Transfusion avoidance (subjects with PNH [3]; four subjects who completed the study): achieved in all four subjects | Packed RBC transfusions received during the study (subjects with PNH [3]; subject 9, seven given before steady state or after pegcetacoplan was suspended): nine | Deposition of C3 fragments on the surface of type II and III RBCs (PNH RBCs; all subjects in cohort 4): decrease | Type II and III cells as a proportion of the clonal distribution of total RBCs (PNH RBCs; five subjects, by day 85): > 90% | Effect on CH50 (classical pathway): No significant effect
